Screening data as filed in PubChem.
The list is not random: actives were taken first. Their share in the collection is about 3.5%.
RGS4 act: RGS4 potentiation or activation. HEK293 M3R/inducible RGS4, carbachol calcium flux Fluo4; active compounds read low. B-score at 10 µM. 0.92% of 310,000 active;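 active = B-score of the integrated calcium signal more than 4 SD below the library mean, with starting fluorescence not abnormally high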;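 also: negative B-score means reduced calcium response which marks RGS4 activation or potentiation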
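System – HEK293 FlpIn-TREx cells, stable M3R, doxycycline-inducible RGS4 · Reagent – ECmax carbachol challenge · Times – compound preincubation 20 min at room temperature before agonist · Technique – Fluo4 fluorescence kinetic imaging of calcium · Measure – B score of integrated Fluo4 ratio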
MrgX1 agonist: agonists of human MrgX1 receptor; Q96LB2; MrgX1-HEK293 cells, Fluo-4 calcium fluorescence, agonist mode; active compounds read high; B-score at 10 µM; 0.44% of 310,000 active;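 active = calcium response B-score plate-corrected fluorescence ratio at least 3 library SD, with starting fluorescence B-score inside 5 SD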
Target sequence (Q96LB2 whole entry, looked up): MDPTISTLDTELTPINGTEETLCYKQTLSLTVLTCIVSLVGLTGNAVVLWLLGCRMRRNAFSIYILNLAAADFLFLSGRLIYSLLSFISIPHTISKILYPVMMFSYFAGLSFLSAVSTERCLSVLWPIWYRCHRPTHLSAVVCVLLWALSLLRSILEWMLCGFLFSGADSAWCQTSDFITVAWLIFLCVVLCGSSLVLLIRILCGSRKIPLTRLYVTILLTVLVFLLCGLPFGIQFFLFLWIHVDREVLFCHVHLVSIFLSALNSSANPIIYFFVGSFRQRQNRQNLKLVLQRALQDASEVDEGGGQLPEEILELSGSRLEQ
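Assay system: MrgX1-expressing HEK293 cells / Amount: fifteen thousand cells per well / Doses: test compound in the initial addition of three / Timing: cells plated overnight, dye loaded 0.5 h 37 °C, 0.5 h room temperature / Technique: kinetic calcium dye fluorescence, Fluo-4 NW / Control set: positive and negative controls per plate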
MrgX1 PAM: allosterically activates human MrgX1 receptor signaling | 0.63% of 310,000 active | MrgX1-HEK293, Fluo-4 calcium flux, FDSS; active compounds read high | AID 588675 | B-score at 10 µM;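 active = plate-corrected calcium response at least 3 library SD above typical, normal starting fluorescence, not activating the receptor alone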;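 also: compound read alongside a low EC10 to EC30 dose of BAM8-22 agonist; peak minus trough fluorescence over baseline measured at the second addition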
RGS4 inh: human RGS4 inhibition | HEK293 M3R/RGS4 inducible, Fluo-4 calcium flux; active compounds read high; triggered by carbachol at its EC20 | B-score at 10 µM | 0.45% of 310,000 active;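 active = B-score, a plate-corrected calcium signal, over three deviations above library mean, with baseline fluorescence within five deviations of library mean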;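 also: RGS4 expression induced by doxycycline in cells with stable M3 receptor; B-score is computed from the integrated fluorescence ratio over baseline after carbachol; higher B-score means a larger calcium signal and so more RGS4 inhibition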
Target sequence (P49798 whole entry, looked up): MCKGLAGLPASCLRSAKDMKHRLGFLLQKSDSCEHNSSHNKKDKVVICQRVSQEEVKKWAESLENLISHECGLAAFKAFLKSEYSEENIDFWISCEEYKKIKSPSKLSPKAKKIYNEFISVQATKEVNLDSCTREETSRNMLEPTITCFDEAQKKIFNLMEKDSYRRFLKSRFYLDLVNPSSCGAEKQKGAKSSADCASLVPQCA
MrgX1 antagonist: human MrgX1 receptor antagonism, primary screen. Q96LB2. MRGX1-HEK293 calcium flux, Fluo-4, BAM8-22 antagonism; active compounds read low. B-score at 10 µM. 1.3% of 310,000 active;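 active = calcium-response B-score plate-corrected more than 3 library SD below zero, starting fluorescence within 5 deviations, no agonist response on first addition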;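 also: peak minus trough fluorescence over baseline after final BAM8-22 challenge near maximal dose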
RGS4 block valid: validation of RGS4 inhibitors; shares compounds with RGS4 inh; HEK293 M3R/RGS4, carbachol calcium Fluo-4 fluorescence; carbachol added at its EC20; 0 = buffer wells, 100 = carbachol control; calcium response, % at 10 µM; 65% of 1,700 active;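 active = duplicate-averaged calcium response above the buffer-only control mean plus 5 SD of those controls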;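 also: integrated fluorescence ratio F max minus min over baseline F0; higher response in RGS4-induced cells means RGS4 inhibition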
RGS4 uninduced: checks RGS4 inhibitor effects in non-induced HEK293 M3R cells; shares compounds with RGS4 inh; carbachol calcium Fluo-4; submaximal (EC20) carbachol stimulus; buffer wells 0%, carbachol control wells 100%; activity (percent), % at 10 µM; 20% of 1,900 active; AID 493000; call rule not given here;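 also: RGS4 induction absent so cells express M3R without RGS4; higher means more calcium signal and flags a non-specific hit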
RGS4 inh ctr2: second RGS4 inhibitor counter-screen in uninduced cells lacking carbachol. shares compounds with RGS4 inh. HEK293 M3R/RGS4 non-induced, Fluo-4 calcium, no carbachol; normalised: buffer wells 0%, carbachol wells 100%. calcium response (agonist-mode artifact), % at 10 µM. 22% of 1,900 active;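 active = duplicate-averaged calcium rise in uninduced cells above buffer wells' mean plus 5 SD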
Each line names hits and unclear results; the compound was inactive in the other large screens (follow-up assays come after a bar, where shown).

Cc1cccc(Nc2nc(N3CCCCC3)nc(N3CCCCC3)n2)c1	RGS4 inh 9.69 | RGS4 block valid 48.0% | RGS4 uninduced 55.0% | RGS4 inh ctr2 inactive
CCOc1cc(/C=C2/SC(=S)N(Cc3ccccc3)C2=O)ccc1O	none
O=[N+]([O-])c1ccc(-c2n(-c3ccccn3)c3ccccc3[n+]2-c2ccccn2)cc1	none
Cc1ccc(C2(C)NC(=O)N(CC(=O)NCc3ccccc3Cl)C2=O)cc1 (stereo unspecified)	none
O=C(CSc1nc2ccccc2[nH]1)N=Nc1c(O)[nH]c2ccccc12	RGS4 inh 4.99 | RGS4 block valid inactive | RGS4 uninduced inactive | RGS4 inh ctr2 inactive
CC(=O)c1ccc(N2C(=O)C3C(C2=O)C(C(=O)c2ccc(Cl)cc2)N2CCCC32)cc1 (stereo unspecified)	none (no result: MrgX1 agonist, MrgX1 PAM, MrgX1 antagonist)
CC(CCc1ccccc1)NCc1cccc2ccccc12 (stereo unspecified)	none
Cc1onc(-c2ccccc2)c1NC(=O)N(CCC#N)Cc1ccccc1	RGS4 inh 6.29 | RGS4 block valid inactive | RGS4 uninduced inactive | RGS4 inh ctr2 inactive
O=C(C1CCCO1)N1CCN(C(=S)Nc2cccc(F)c2)CC1 (stereo unspecified)	none
COc1cc(C2c3c(-c4cc(Cl)c(C)cc4O)n[nH]c3C(=O)N2Cc2cccnc2)ccc1O (stereo unspecified)	none | RGS4 uninduced inactive | RGS4 inh ctr2 inactive
CCNc1nc(NCC)nc(Oc2ccc(C(=O)OC)cc2)n1	none
COc1cccc2c(=O)cn[nH]c12	none
c1ccc(Nc2nc(-c3ccccn3)cs2)cc1	none
C(=N\Nc1nc(-c2ccccc2)cs1)/c1ccncc1	none
Cn1cc(Cl)c(C(=O)NNC(=S)NC2CCCCC2)n1	RGS4 inh 15 | RGS4 block valid 39% | RGS4 uninduced 50% | RGS4 inh ctr2 inactive
COc1ccc(C)cc1S(=O)(=O)N1CCCC(C(=O)N2CCOCC2)C1 (stereo unspecified)	none | RGS4 block valid inactive | RGS4 uninduced inactive | RGS4 inh ctr2 inactive
CCOC(=O)Nc1ccc(=O)n(Cc2c(Cl)cccc2Cl)c1	RGS4 inh 7.7 | RGS4 block valid 36% | RGS4 uninduced 28% | RGS4 inh ctr2 inactive
CCCCNc1c(C(=O)OCC)c(C)nc2c1cnn2CC	RGS4 inh 10 | RGS4 block valid 7.5% | RGS4 uninduced 28% | RGS4 inh ctr2 inactive
Cc1ccsc1/C=N/NC(=S)NCc1ccccc1	none | RGS4 uninduced inactive | RGS4 inh ctr2 inactive
CC1(C)CC(=O)C(C(C2=C(O)CC(C)(C)CC2=O)c2ccc([N+](=O)[O-])cc2)C(=O)C1 (stereo unspecified)	none
Cc1csc(NC(=O)CCCC(=O)O)c1-c1nc2ccccc2s1	RGS4 inh 6.15 | RGS4 block valid 32.0% | RGS4 uninduced 47.5% | RGS4 inh ctr2 inactive
C/C(CCc1oc2c(Br)cc(Br)cc2c1-c1ccc(C)o1)=N\O	RGS4 inh 11 | RGS4 block valid inactive | RGS4 uninduced inactive | RGS4 inh ctr2 inactive
NNc1nc(Nc2ccccc2)nc(N2CCCCC2)n1	none | RGS4 block valid inactive | RGS4 uninduced inactive | RGS4 inh ctr2 inactive
CCOc1ccc(-c2csc(NC(=O)c3ccco3)n2)cc1	RGS4 inh 5 | RGS4 block valid 5.0% | RGS4 uninduced inactive | RGS4 inh ctr2 inactive
Cc1ccc2nc3c(c(Nc4cccc(O)c4)c2c1)CCC3	none
Cn1ncc(S(=O)(=O)Cc2ccccc2)c(Cl)c1=O	RGS4 inh 26 | RGS4 block valid 42% | RGS4 uninduced inactive | RGS4 inh ctr2 inactive
COc1ccc(CNC(=O)[C@H](C)NC(=O)[C@@H]2Cc3ccccc3CN2)cc1	none
Cc1cccc(NC(=O)CC2C(=O)NCCN2C(=O)Nc2ccc(Cl)cc2)c1 (stereo unspecified)	RGS4 inh 9.09 | RGS4 block valid 26.0% | RGS4 uninduced 46.0% | RGS4 inh ctr2 inactive
CCOC(=O)N1CCc2c(sc3c2c(=O)n(Cc2ccccc2)c(=O)n3Cc2ccc(C)cc2)C1	RGS4 inh 8.7 | RGS4 block valid 38% | RGS4 uninduced 30% | RGS4 inh ctr2 inactive
CCOc1ccc(CSC2=NCCN2)cc1[N+](=O)[O-]	none
O=C(CN1CCCC1)N1CCCc2ccccc21	none
Cc1cc(=O)oc2c3c(cc(OCC(=O)N[C@@H](CC(C)C)C(=O)O)c12)OC(C)(C)CC3	none | RGS4 block valid inactive | RGS4 uninduced inactive | RGS4 inh ctr2 inactive
Cc1ccc(CN2CCNC(=O)C2CC(=O)N(C)CCc2cnn(C)c2)cc1 (stereo unspecified)	none
COc1ccc(Cl)cc1NC(=O)CN(C)C(=O)Cn1cnc2c1c(=O)n(C)c(=O)n2C	none
COc1cc(NS(=O)(=O)c2ccc(Nc3nc(-c4ccccn4)cs3)cc2)nc(OC)n1	none | RGS4 uninduced inactive | RGS4 inh ctr2 inactive
Oc1ccc(Br)cc1/C=N/n1c(C2CCCCC2)n[nH]c1=S	RGS4 inh 5.7 | RGS4 block valid 5.0% | RGS4 uninduced inactive | RGS4 inh ctr2 inactive
CCN(CC)CCNC(=O)Cc1nn(Cc2ccccc2)c(=O)c2ccccc12	none
CCN(CC)C(=O)c1sc2c(c1C)c(=O)n(-c1ccc(C)c(C)c1)c(=O)n2CC(=O)NCC1CCCO1 (stereo unspecified)	none
